Experimental data from ChEMBL document CHEMBL1155929, “3-(4-(6-Fluoroalkoxy-3,4-dihydroisoquinoline-2(1H)-yl)cyclohexyl)-1H-indole-5-carbonitriles for SERT imaging: chemical synthesis, evaluation in vitro and radiofluorination” (Bioorg Med Chem Lett, 2008).

What was measured:
[1] = target: T1, Sodium-dependent serotonin transporter (Homo sapiens, UniProt P31645); assay: biochemical; assay type: cell-based, HEK293
Target sequence in this assay (P31645 whole entry): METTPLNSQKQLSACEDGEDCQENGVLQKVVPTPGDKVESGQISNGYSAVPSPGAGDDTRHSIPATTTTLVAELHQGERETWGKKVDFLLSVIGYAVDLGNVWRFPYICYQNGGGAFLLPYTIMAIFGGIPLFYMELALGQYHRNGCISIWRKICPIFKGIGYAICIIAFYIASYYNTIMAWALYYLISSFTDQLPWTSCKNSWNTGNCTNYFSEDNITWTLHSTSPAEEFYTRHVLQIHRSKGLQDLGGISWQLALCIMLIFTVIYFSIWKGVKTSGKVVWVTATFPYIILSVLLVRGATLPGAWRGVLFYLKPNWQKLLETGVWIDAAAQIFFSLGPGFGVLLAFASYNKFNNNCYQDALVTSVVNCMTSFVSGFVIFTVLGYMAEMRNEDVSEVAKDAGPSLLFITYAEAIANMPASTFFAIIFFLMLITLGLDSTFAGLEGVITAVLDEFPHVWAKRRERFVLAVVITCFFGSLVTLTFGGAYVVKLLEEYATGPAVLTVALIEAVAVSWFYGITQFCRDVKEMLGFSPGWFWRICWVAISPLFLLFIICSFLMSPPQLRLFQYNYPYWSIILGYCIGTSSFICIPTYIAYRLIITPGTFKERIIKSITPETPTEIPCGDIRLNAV

[2] = target: T1, Sodium-dependent serotonin transporter; assay: biochemical; assay type: cell-based, HEK293; remark: listed apart in the source
Target sequence in this assay (P31645 whole entry): as above

[3] = target: Sodium-dependent noradrenaline transporter (Homo sapiens, UniProt P23975); assay: Displacement of [3H]nisoxetine from human NET expressed in HEK293 cells; assay type: cell-based
Outline: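 Homogenate of HEK293 cells stably expressing hNET, in 50 mM Tris-HCl pH 7.4, 120 mM NaCl, 5 mM KCl. Incubated with 0.5 nM [3H]nisoxetine (KD 6.77 nM) and 6-12 test concentrations at 21 °C for 60 min. Nonspecific binding with 100 µM protriptyline. IC50 from triplicates per experiment; Ki calculated.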

[4] = target: Sodium-dependent dopamine transporter (Homo sapiens, UniProt Q01959); assay: Displacement of [3H]WIN-35428 from human DAT expressed in HEK293 cells; assay type: cell-based
Outline: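 Homogenate of HEK293 cells stably expressing hDAT, in 50 mM Tris-HCl pH 7.4, 100 mM NaCl. Incubated with 0.5 nM [3H]WIN35,428 (KD 24.1 nM) and 6-12 test concentrations on ice for 120 min. Nonspecific binding with 10 µM GBR12909. IC50 from triplicates per experiment; Ki calculated.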

[5] = target: T2, 5-hydroxytryptamine receptor 1A (Rattus norvegicus, UniProt P19327); assay: Displacement of [3H]8-OH-DPAT from 5HT1A receptor in rat cortical membrane; assay type: cell membranes
T2 sequence (P19327 whole entry): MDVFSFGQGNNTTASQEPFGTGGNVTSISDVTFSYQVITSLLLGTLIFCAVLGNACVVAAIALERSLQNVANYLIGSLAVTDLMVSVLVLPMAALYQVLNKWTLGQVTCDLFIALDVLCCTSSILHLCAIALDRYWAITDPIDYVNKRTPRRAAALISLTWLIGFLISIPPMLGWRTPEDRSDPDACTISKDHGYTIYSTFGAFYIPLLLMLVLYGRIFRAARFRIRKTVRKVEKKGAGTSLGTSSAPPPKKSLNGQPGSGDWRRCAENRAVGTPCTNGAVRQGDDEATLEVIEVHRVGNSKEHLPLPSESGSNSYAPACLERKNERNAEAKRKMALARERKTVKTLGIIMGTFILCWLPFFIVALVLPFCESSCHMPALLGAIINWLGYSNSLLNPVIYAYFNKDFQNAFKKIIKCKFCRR
Outline: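 Rat cortical membrane homogenate diluted in 50 mM Tris-HCl pH 7.4, 4 mM CaCl2, 0.1% ascorbic acid. Incubated with 0.3 nM [3H]-8-OH-DPAT and 6-12 test concentrations at 21 °C for 60 min. Nonspecific binding defined with 10 µM serotonin hydrochloride. IC50 from triplicates per experiment, at least three independent experiments; Ki calculated.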

[6] = target: T1, Sodium-dependent serotonin transporter; assay: Ratio of Ki for displacement of [3H]paroxetine to displacement of [3H]citalopram from human SERT expressed in […] cells; assay type: cell-based
Target sequence in this assay (P31645 whole entry, looked up): as the sequence (P31645 whole entry) above

[7] = Partition coefficient, log D at pH 7.2 to 7.4 by HPLC Multisorb; assay type: physicochemical; details: octanol/water
Outline: (§1)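 HPLC log D on Multisorb RP18-7 or Supelcosil ABZ+ Plus columns. Gradient from 5% MeCN + 20 mM ammonium acetate to 80% MeCN + 20 mM ammonium acetate over 55 min at 1 ml/min. n ≥ 3 per standard or sample.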

Cortex = assay: Stability in rat cortex at pH 7.2 to 7.4 after 120 mins; assay type: ADME, tissue-based; details: buffer, pH 7.2, 2 h
Outline: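 18F tracer incubated at 37 °C in rat cortex homogenate in Tris-HCl, pH 7.2–7.4, for up to 120 min. Sampled every 30 min and analysed by radio-HPLC and TLC.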

[8] = Partition coefficient, log D in phosphate buffer at pH 7.2 to 7.4 by extractive method; assay type: physicochemical; details: octanol/water
Outline: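 Batch n-octanol–buffer extraction of the 18F-labelled tracer. Buffers were 50 mM Sørensen phosphate pH 7.2, Dulbecco's PBS pH 7.2, and 30 mM Tris-HCl pH 7.4. n = 3 per buffer system.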

[9] = Partition coefficient, log D at pH 7.2 to 7.4 by HPLC Supelcosil; assay type: physicochemical; details: octanol/water
Outline: as §1

[10] = Stability in aqueous sodium hydroxide at 80 degC after 30 mins; assay type: physicochemical; details: buffer, 0.5 h
Outline: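 18F tracer held in 0.1 or 1.3 M aqueous NaOH at 80 °C. Analysed by radio-HPLC and TLC.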

[11] = Protein binding in rat plasma by acetonitrile precipitation; assay type: ADME, cell-free; details: read-out: PB (converted)
Outline: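 18F tracer incubated in freshly isolated rat plasma (protein 95 mg/ml) for 30 min at 37 °C. Protein precipitated with MeCN and extracted twice. Centrifuged at 2000g for 30 min at room temperature; n = 3.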

Sodium-dependent dopamine transporter, sequence (Q01959 whole entry): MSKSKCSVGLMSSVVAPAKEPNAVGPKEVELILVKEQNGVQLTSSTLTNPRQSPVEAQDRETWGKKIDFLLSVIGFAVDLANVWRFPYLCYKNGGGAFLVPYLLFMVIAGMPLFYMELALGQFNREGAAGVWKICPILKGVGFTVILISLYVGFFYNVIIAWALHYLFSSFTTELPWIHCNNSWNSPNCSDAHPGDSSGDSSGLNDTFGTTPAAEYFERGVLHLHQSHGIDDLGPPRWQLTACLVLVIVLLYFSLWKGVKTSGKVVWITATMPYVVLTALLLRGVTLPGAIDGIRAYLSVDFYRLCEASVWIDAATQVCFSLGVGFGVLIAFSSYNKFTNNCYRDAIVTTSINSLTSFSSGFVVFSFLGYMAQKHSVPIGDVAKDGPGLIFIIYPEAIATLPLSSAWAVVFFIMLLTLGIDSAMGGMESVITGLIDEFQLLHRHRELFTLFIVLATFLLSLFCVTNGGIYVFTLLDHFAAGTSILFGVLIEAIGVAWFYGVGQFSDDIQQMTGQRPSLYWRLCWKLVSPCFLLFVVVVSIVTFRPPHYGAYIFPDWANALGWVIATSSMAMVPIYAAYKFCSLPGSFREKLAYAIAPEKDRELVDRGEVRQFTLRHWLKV
Sodium-dependent noradrenaline transporter, sequence (P23975 whole entry): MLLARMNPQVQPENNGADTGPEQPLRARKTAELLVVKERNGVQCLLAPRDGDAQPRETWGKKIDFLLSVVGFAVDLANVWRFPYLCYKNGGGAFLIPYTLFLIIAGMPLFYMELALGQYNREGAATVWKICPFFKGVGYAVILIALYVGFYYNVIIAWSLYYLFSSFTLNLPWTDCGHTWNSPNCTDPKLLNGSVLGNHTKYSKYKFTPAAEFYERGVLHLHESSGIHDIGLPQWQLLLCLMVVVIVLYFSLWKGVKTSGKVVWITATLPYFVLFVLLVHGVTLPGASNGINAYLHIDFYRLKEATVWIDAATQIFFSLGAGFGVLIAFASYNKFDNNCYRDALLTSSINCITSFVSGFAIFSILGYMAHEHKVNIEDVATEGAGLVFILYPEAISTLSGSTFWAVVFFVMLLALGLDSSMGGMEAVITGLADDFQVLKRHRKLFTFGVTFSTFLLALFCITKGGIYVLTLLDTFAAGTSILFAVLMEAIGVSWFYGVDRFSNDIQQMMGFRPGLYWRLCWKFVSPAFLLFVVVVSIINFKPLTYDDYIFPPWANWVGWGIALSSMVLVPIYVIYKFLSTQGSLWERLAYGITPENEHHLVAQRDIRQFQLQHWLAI

Compound | Ki [1] [nM] | Ki [2] [nM] | Ki [3] [nM] | Ki [4] [nM] | Ki [5] [nM] | fold change (FC) [6] | logD [7] | Stability (Cortex) | logD [8] | chromatographic logD [9] | Stability [10] | fraction unbound [11]
N#Cc1ccc2[nH]cc([C@H]3CC[C@H](N4CCc5ccccc5C4)CC3)c2c1 | 286 | 90.7 | 184 | 309 | 2530 | 3.2 | – | – | – | – | – | –
COc1ccc2c(c1)CCN([C@H]1CC[C@@H](c3c[nH]c4ccc(C#N)cc43)CC1)C2 | 165 | 4.1 | 1020 | 370 | 13100 | 40.2 | – | – | – | – | – | –
N#Cc1ccc2[nH]cc([C@H]3CC[C@@H](N4CCc5cc(OCCCF)ccc5C4)CC3)c2c1 | 914 | 6.16 | 772 | 366 | 5670 | 140 | – | – | – | – | – | –
COc1ccc2c(c1)CCN([C@H]1CC[C@H](c3c[nH]c4ccc(C#N)cc43)CC1)C2 | 518 | 73.7 | 96.7 | 462 | 267 | 7 | – | – | – | – | – | –
Cc1ccc(Sc2ccccc2CN(C)C)c(N)c1 | 2.03 | 0.73 | – | – | – | – | – | – | – | – | – | –
N#Cc1ccc2[nH]cc([C@H]3CC[C@@H](N4CCc5ccccc5C4)CC3)c2c1 | 189 | 4.51 | 1430 | 424 | > 1000 | 41.9 | – | – | – | – | – | –

The next lines start with the values.

Ki [1] [nM] | Ki [2] [nM] | Ki [3] [nM] | Ki [4] [nM] | Ki [5] [nM] | fold change (FC) [6] | logD [7] | Stability (Cortex) | logD [8] | chromatographic logD [9] | Stability [10] | fraction unbound [11] | Compound
– | – | – | – | – | – | 3.27 | Stable | 2.36 | 2.49 | Stable | – | N#Cc1ccc2[nH]cc([C@H]3CC[C@H](N4CCc5cc(OCCC[18F])ccc5C4)CC3)c2c1
2310 | 327 | 102 | 343 | 2860 | 7.1 | – | – | – | – | – | – | N#Cc1ccc2[nH]cc([C@H]3CC[C@H](N4CCc5cc(OCCCF)ccc5C4)CC3)c2c1
– | – | – | – | – | – | 3.27 | Stable | 2.47 | 2.54 | Stable | 0.973 | N#Cc1ccc2[nH]cc([C@H]3CC[C@@H](N4CCc5cc(OCCC[18F])ccc5C4)CC3)c2c1
